Rows were chosen to be rich in hits. Some 3.4% of all compounds tested hit in one or more screens of this group.
Arrestin-AP2 inh – inhibitors of beta-arrestin/AP2 binding, primary screen, biochemical, GPCR trafficking, flow cytometry; inhibition, % at 10 µM; beta-arrestin 1 C-terminal peptide binding to AP2 beta2-adaptin appendage (human); 340,000 compounds, 0.31% hits; FITC-arrestin peptide / GST-AP2 beads; AP2 beta2 appendage carries R879A mutation;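 active = inhibition above a set limit, near 3 SD of compounds lacking own fluorescence, cut at about 54% in these data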;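 note: plate controls were DMSO wells for no effect and 5 µM unlabelled arrestin peptide for full effect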
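test system = AP2 appendage R879A on GSH beads | buffer or medium = PBS plus Tween 20 (0.05%) and BSA (0.1%) | incubation = 12 min plus 1 h, RT | detection = bead flow cytometry, FITC channel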
PolyA inh – polyadenylation inhibitors in yeast reporter cells, primary screen, luminescence, S. cerevisiae | S. cerevisiae SKY197-pL101 polyadenylation reporter, beta-gal luminescence; efflux-impaired pdr1/pdr3 knockout yeast; score 100 = 6 SD above DMSO | activity score, % at 12 µM | 300,000 compounds, 0.02% hits | AID 1875, 2009;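 active = lowest replicate activity score at least 50, where 100 means six control SD above control mean; inconclusive = lowest score under 50 but half or more replicates reach 50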;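 note: yeast exposed to compound for 9 h at 30 °C; higher score means more reporter readthrough which indicates perturbed polyadenylation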
UCH37 inh – inhibitors of human UCH37 deubiquitinase, primary screen, biochemical, Ub-AMC cleavage, fluorescence; Ubiquitin carboxyl-terminal hydrolase isozyme L5 (Homo sapiens), Q9Y5K5; purified proteasome/UCH37; inhibition, % (test concentration not listed); 330,000 compounds, 0.33% hits;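 active = mean inhibition over replicate wells above about 20%, limit read from the data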;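 note: 0% = compound-free wells with enzyme and 100% = wells lacking proteasome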
Target sequence (Q9Y5K5 whole entry, looked up): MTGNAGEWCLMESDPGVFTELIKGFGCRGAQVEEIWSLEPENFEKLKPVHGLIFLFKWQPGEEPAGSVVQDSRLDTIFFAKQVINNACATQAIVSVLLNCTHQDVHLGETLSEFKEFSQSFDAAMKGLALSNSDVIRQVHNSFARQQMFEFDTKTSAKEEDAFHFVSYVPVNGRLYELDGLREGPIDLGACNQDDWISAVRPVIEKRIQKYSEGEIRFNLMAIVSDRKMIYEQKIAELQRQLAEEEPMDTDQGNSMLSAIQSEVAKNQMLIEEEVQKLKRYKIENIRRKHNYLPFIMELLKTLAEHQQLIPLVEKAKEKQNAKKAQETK
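Signal – fluorescence, ex 355 nm, em 460 nm · System – Proteasome-bound UCH37 · Input – 0.15 nM proteasome as dispensed · Timing – 30 min preincubation with enzyme, 25 min cleavage at room temperature · Read-out basis – percent inhibition of cleavage signal versus uninhibited and no-proteasome wells · Medium – Tris-HCl pH 7.4 with ATP-MgCl2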
A3A deaminase – APOBEC3A ssDNA deaminase inhibitors, primary screen, selectivity assay for APOBEC3G inhibitor project, biochemical, FAM/TAMRA oligo cleavage fluorescence. DNA dC->dU-editing enzyme APOBEC-3A (Homo sapiens), P31941. inhibition, % at 20 µM. 330,000 compounds, 0.41% hits. recombinant A3A, FAM/TAMRA ssDNA deamination fluorescence;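 active = at least 40% inhibition at 20 µM here, with at most 30% in a related deaminase screen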;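 note: plate controls were A3A with DMSO for no effect and wells lacking A3A enzyme for full effect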
Target sequence (P31941 whole entry, looked up): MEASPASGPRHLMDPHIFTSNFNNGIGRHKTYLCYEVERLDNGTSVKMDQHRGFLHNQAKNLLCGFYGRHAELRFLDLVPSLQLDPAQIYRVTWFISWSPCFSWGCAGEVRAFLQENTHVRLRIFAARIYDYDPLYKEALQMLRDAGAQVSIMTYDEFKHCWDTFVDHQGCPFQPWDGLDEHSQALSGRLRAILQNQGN
AHR act – AHR activators, primary screen, cell-based, luminescence, luciferase reporter, human; Aryl hydrocarbon receptor (Homo sapiens), P35869; 320,000 compounds, 2.5% hits; AHR-responsive luciferase reporter cells; activation, % at 5 µM; in the data active = activation above about 47%;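 note: 0% = vehicle wells and 100% = reference agonist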
A3G deaminase – APOBEC3G DNA deaminase inhibitors, primary screen, biochemical, fluorescence, single-stranded DNA substrate, uHTS; inhibition, % at 20 µM; recombinant A3G, ssDNA deamination FAM/TAMRA fluorescence; AID 493012, 2011; DNA dC->dU-editing enzyme APOBEC-3G (Homo sapiens), Q9HC16; 330,000 compounds, 0.28% hits;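 active = inhibition of at least 40% at 20 µM, with no more than 30% in the related APOBEC3A deaminase screen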;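 note: plate controls were DMSO wells with A3G for no effect and wells lacking A3G enzyme for full effect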
An asterisk follows results filed as active; ? = inconclusive; · = no result shown.

SMILES | Arrestin-AP2 inh | PolyA inh | UCH37 inh | A3A deaminase | AHR act | A3G deaminase
CC(C)N=C1CC(C)(C)CC(=O)/C1=C(\O)CCCN1C(=O)c2ccccc2C1=O | · | · | 4 | · | · | ·
COC(=O)NN=C(C)c1ccc(-n2ccnc2)cc1 | · | · | 1 | · | · | ·
O=C(C(=NNc1ccc(Br)cc1)Sc1nnnn1-c1ccccc1)c1ccccc1 | · | · | 1 | · | · | ·
COc1cc(/C=C/c2ccc3cccc(O)c3n2)cc(OC)c1OC | -8 | -10 | 1 | -4 | -3 | -6
Nc1sc(-c2ccccc2)cc1C(=O)NN=Cc1ccc(Cl)cc1 | · | · | -40 | · | · | ·
CC(=O)Oc1ccc(Cl)cc1/C=C/c1ccc2ccccc2n1 | -8 | -32 | -20 | -2 | 71* | -6
CC(=NNC(=O)CON=C(C)c1cccs1)c1ccc(N)cc1 | · | · | 2 | · | · | ·
S=c1[nH]nc(-c2cccc(Cl)c2)n1Cc1ccccc1 | -4 | -10 | -1 | -7 | 0 | 2
O=C(Cc1cccs1)Nc1nnc(SCc2ccc(Br)cc2)s1 | 7 | 4 | 3 | 2 | 48* | 0
COc1ccc(C=NNS(=O)(=O)c2ccc(C)cc2)cc1OC(=O)c1ccccc1 | · | · | 4 | · | · | ·
CC(=O)c1c(C)[nH]c(C(=O)N2CCc3ccccc3C2)c1C | 15 | 12 | 1 | -1 | 48* | -2
CC(C)CC(NC(=O)c1ccccc1)C(=O)NN=Cc1ccco1 (configuration not stated) | · | · | -1 | · | · | ·
COc1cc(N)ccc1NC(=O)c1cccs1 | 4 | -2 | 1 | -3 | 60* | -5
CCn1c2ccc(F)cc2c2nc3ccccc3nc21 | 5 | -18 | -44 | -2 | 59* | -3
COc1ccc(-c2cc(C(=O)NN=Cc3cccnc3)c3ccccc3n2)cc1 | · | · | -53 | · | · | ·
CC(=NO)c1ccccc1C(=O)O | · | · | 0 | · | · | ·
CCn1c(O)c(N=Nc2ccc(Cl)c(C(=O)O)c2)c2ccccc21 | 10 | -10 | 20* | 1 | 4 | -4
CC(=NNC(=O)c1ccc(O)cc1)c1ccc2c(c1)OCCO2 | · | · | 3 | · | · | ·
COc1cccc(C=NNC(=O)c2nnn(-c3nonc3N)c2CN(C)c2ccccc2)c1 | · | · | 3 | · | · | ·
Cn1c2ccccc2c2nnc(SCC(=O)Nc3cccc(O)c3)nc21 | 9 | 15 | 4 | -4 | 66* | -5
Cc1ccc(O)c(NC(=O)c2onc(C)c2Cl)c1 | 25 | -5 | 2 | -4 | 72* | -8
CCOc1ccc(/C=N/NC(=O)c2cc3c(OC)cc(OC)c(OC)c3[nH]2)cc1 | -7 | 12 | · | -7 | 48* | -14
COc1ccccc1C=NNC(=O)c1ccccc1OCCOc1ccccc1 | 5 | · | 5 | 1 | 51* | -3
CC1CN(C)C(C)CC1=NOc1ccccc1[N+](=O)[O-] (configuration not stated) | · | · | 8 | · | · | ·
COc1ccc(C(=O)/C=C2/Sc3cc4c(cc3N2C)OCO4)cc1 | 36 | -4 | -2 | -4 | 12 | -6
SMILES | Arrestin-AP2 inh | PolyA inh | UCH37 inh | A3A deaminase | AHR act | A3G deaminase
Cc1ccccc1N=Nc1ccc(O)c2ncccc12 | 26 | -21 | 3 | · | 3 | ·
c1cc2cc(-c3c(-c4ccc5c(c4)OCO5)noc3-c3ccsc3)ccc2[nH]1 | -11 | -7 | · | -5 | 49* | -16
O=[N+]([O-])c1cc(N=Nc2ccc3ccccc3c2)ccc1O | 53 | 0 | 4 | · | 19 | ·
COc1ccccc1N/C(N)=N/c1nc(C(F)(F)F)cc(=O)[nH]1 | -9 | -6 | 2 | -2 | 50* | -5
NC(=O)CCCn1c(C(=O)c2ccc(Cl)cc2)c2ccc(C(F)(F)F)cc2[n+]1[O-] | 7 | -6 | 5 | 1 | 61* | 1
O=C(COc1ccccc1[N+](=O)[O-])Nc1ccc(Br)cc1 | -3 | · | 3 | -7 | 53* | -5
O=C(/C=C/c1ccccc1O)c1ccccc1 | -11 | · | 4 | · | · | ·
COc1ccc(C(=O)C(C=NO)=NNc2ccc(F)cc2)cc1 | · | · | 7 | · | · | ·
COc1cc(Cl)c(C)cc1NC(=O)c1cccc(OC)c1OC | 34 | -5 | -1 | 4 | 58* | 1
Cc1ccc(-n2c(C)cc(C=NNc3ccc([N+](=O)[O-])cn3)c2C)c(C)c1 | · | · | 3 | · | · | ·
